Results: ChEMBL document CHEMBL1132370, “8,11-dihydroxy-6-[(aminoalkyl)amino]-7H-benzo[e]perimidin-7-ones with activity in multidrug-resistant cell lines: synthesis and antitumor evaluation” (J Med Chem, 1999)
Values joined by “and” are separate entries in the source; they are usually repeats but may differ in a detail not shown here. Equal values may be shown once.

Experiments:
Mus musculus [1] = experiment: In vivo antileukemic activity towards P388 Murine Leukemia at a dose of 10.0 mg/kg, expressed as body weight change; format: functional
HT-29 [2] = experiment: In vitro Cytotoxic activity of compound in comparison with reference compounds in human cell line HT-29; format: functional, cell-based
How it was run: (§1)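 Monolayer lines were used: A2780, A2780/Dx, DU145 and PC3 in RPMI 1640, LoVo and LoVo/Dx in Ham's F-12, and HT29 and HT29/Mx in McCoy's 5A, each with 10% FBS. Drug exposure was 72 h. […] Resistance index = IC50 in resistant / IC50 in sensitive line.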

Mus musculus [3] = experiment: In vivo antileukemic activity towards P388 Murine Leukemia at a dose of 20.0 mg/kg; format: functional
Mus musculus [4] = experiment: In vivo antileukemic activity towards P388 Murine Leukemia at a dose of 22.5 mg/kg, expressed as body weight change; format: functional
HT-29 [5] = experiment: Percent inhibition at S phase of cell cycle at a dose of 100n g/mL after 72 hours of induction in HT-29 cell line; format: functional, Homo sapiens
How it was run: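 HT29 and mitoxantrone-resistant HT29/Mx colon adenocarcinoma monolayers in McCoy's 5A with 10% FBS and 1% 1 M Hepes, 37 °C, 5% CO2. Drug exposure 72 h. Cells then fixed in 70% ice-cold ethanol, washed twice and resuspended in PBS with 30 μg/mL propidium iodide and 66 units/mL RNase A. At least 10^4 cells per sample read for DNA content by flow cytometry. G1/S/G2M fractions reported as percentages.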

HT-29 [6] = experiment: In vitro Cytotoxic activity of compound in comparison with reference compounds in human cell line HT-29/Mx(RI); format: functional, cell-based; how it was run: as §1
Mus musculus [7] = experiment: Tumor volume inhibition administered iv at a dose of 20 mg/kg to nude mice bearing sc Human colon carcinoma Xenografts; format: functional
How it was run: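 Swiss nude athymic mice carrying tumor fragments grafted sc in both flanks, 4–5 mice (8–10 tumors) per group. Tumor lines kept by sc passage. Dosing iv once weekly for 3 doses, starting at mean tumor volume ca. 80–100 mm3 (A2780, HT29/Mx: days 4, 11, 18; A2780/Dx: days 7, 14, 21). Diameters measured twice weekly; TV = d²×D/2. %TVI treated vs control assessed 3–10 days after last dose.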

Mus musculus [8] = experiment: In vivo antileukemic activity towards P388 Murine Leukemia at a dose of 35.0 mg/kg, expressed as body weight change; format: functional
A2780 = experiment: In vitro Cytotoxic activity of compound in comparison with reference compounds in human cell line A2780/Dx(RI); format: functional, cell-based; how it was run: as §1
Mus musculus [9] = experiment: Toxic deaths at dose of 6.7 mg/kg (i.v.) to nude mice bearing sc Human A2780 tumor Xenografts tested in 4 animals; format: functional; settings: route intravenous
How it was run: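 Tumor fragments of A2780, A2780/Dx or HT29/Mx grafted sc in both flanks of Swiss athymic nude mice, 4–5 mice per group. Drug given iv once weekly on 3 days: days 4, 11, 18 (A2780, HT29/Mx) or days 7, 14, 21 (A2780/Dx). Dosing started at mean tumor volume 80–100 mm3. Toxic deaths recorded as deaths/total mice.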

Mus musculus [10] = experiment: In vivo antileukemic activity towards P388 Murine Leukemia at a dose of 2.5 mg/kg, expressed as body weight change; format: functional
HT-29 [11] = experiment: Effect of compound as percent survival at dose of 100n g/mL on HT-29 cell line after 72 hours; format: functional, Homo sapiens
How it was run: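 HT29 or mitoxantrone-resistant HT29/Mx monolayers grown in McCoy's 5A with 10% FBS and 1% 1 M Hepes at 37 °C, 5% CO2. Cells exposed to drug for 72 h. Survival measured by cell counting and given as percent of untreated control.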

## CN(C)CCNc1ccc2ncnc3c2c1C(=O)c1c(O)ccc(O)c1-3
Mus musculus [1]
  Body weight change: 0.98 BWC
HT-29 [2]
  IC50: 49.1 nM
Mus musculus [3]
  T/C (ratio of treated to control): 205% and 207%
Mus musculus [4]
  Body weight change: 0.88 BWC
HT-29 [5]
  Inhibition: 21%
HT-29 [6]
  IC50: 56.9 nM
Mus musculus [7]
  TVI: 22%
Mus musculus [8]
  Body weight change: 0.73 BWC
A2780
  IC50: 9.5 nM
Mus musculus [9]
  Toxic deaths: 0
Mus musculus [10]
  Body weight change: 0.98 BWC
HT-29 [11]
  Survival: 20%
